Results as given in PMC12808645 (Nature Communications, 2025).

Tests used:
Drosophila Nan-Iav = conditions: cited from earlier work
Nan-IavY325A = format: binding, Halyomorpha halys
stink bug Nan-Iav [1] = target: stink bug Nan-Iav; parameters: species or system Halyomorpha halys; conditions: read-out: [3H]-AP binding Kd
Nan only, Y172A = test: [3H]-AP binding to Nan-only membranes, Y172A; parameters: species or system Halyomorpha halys; conditions: NanY172A
Procedure, shortened: (§1)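 Nan expressed in HEK293S GnTI- suspension cells (1–1.5 M/mL) by 3% (v/v) baculovirus, ~1 day at 37 °C then 48 h at 25 °C. Membranes were made by sonication and spun at 300 × g 10 min then 50,000 × g 2 h. Saturation binding used 60–100 µg membranes with [3H]-AP in pH 7.4 HEPES binding buffer (CaCl2, MgCl2, 0.0025% Tween-20), 3 h at room temperature. Samples were filtered on 0.1% PEI-treated filters, washed thrice with ice-cold buffer, and counted by scintillation. Nonspecific binding was set with 500-fold excess unlabeled AP.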

Nan only, Y177A = test: [3H]-AP binding to Nan-only membranes, Y177A; parameters: species or system Halyomorpha halys
Procedure, shortened: as §1

Nan only, WT = test: [3H]-AP binding to Nan-only membranes, WT; parameters: species or system Halyomorpha halys; conditions: read-out: [3H]-AP binding Kd
Procedure, shortened: as §1

Nan-IavW701A = test: Whole-cell electrophysiology, Nan-IavW701A; format: cell-based, Halyomorpha halys; conditions: 1 mM Ca2+
Nan-Iav(∆697-C) = format: cell-based, Halyomorpha halys; conditions: 1 mM Ca2+, Δ C-ter (Iav∆(697-986))
stink bug Nan-Iav [2] = format: binding, Halyomorpha halys

**Q.** With NC(=O)c1cccnc1 [NAM, nicotinamide] as the molecule, how does the EC50 (Drosophila Nan-Iav) read?
**A.** The EC50 was 14 µM.

**Q.** What about the “NAM binding (in words)” value (Nan-IavY325A) of the same molecule?
**A.** Its value is “eliminated NAM binding”.

**Q.** With C[C@]1(COC(=O)C2CC2)[C@@H]2C[C@H](O)[C@@]3(C)Oc4cc(-c5cccnc5)oc(=O)c4[C@H](O)[C@@H]3[C@@]2(C)CC[C@@H]1OC(=O)C1CC1 [[^3H]-AP] as the molecule, how does the Kd (stink bug Nan-Iav [1]) read?
**A.** The Kd was 0.017 nM.

**Q.** And the “higher [3H]-AP Kd compared to WT Nan” value (Nan only, Y172A)?
**A.** Its value is 7.5 fold.

**Q.** What about the “[3H]-AP binding Kd” value (Nan only, Y177A) of the same molecule?
**A.** Its value is “lacks measurable binding”.

**Q.** And the Kd (Nan only, WT)?
**A.** Its Kd is 0.089 nM.

**Q.** For [Ca+2] [Ca^2+], which “% inhibition of inward current” value (Nan-IavW701A) is on record?
**A.** Its value is ~ 10%.

**Q.** And the “% inhibition of inward current” value (Nan-Iav(∆697-C))?
**A.** Its value is ~ 10%.

**Q.** For CC1=NNC(=O)N(/N=C/c2cccnc2)C1 [PM, pymetrozine], which “binding mode versus [3H]-AP” value (stink bug Nan-Iav [2]) is on record?
**A.** Its value is “competitive binding”.
